In ChEMBL document CHEMBL1221205, “Structural and mechanistic basis of penicillin-binding protein inhibition by lactivicins” (Nat Chem Biol, 2007):
Values after ≈ are worked out from the molar mass of the structure shown.

Columns and labels:
Streptococcus pneumoniae [1] = experiment: Ratio of MIC for penicillin-resistant Streptococcus pneumoniae 38040505 to MIC for penicillin-sensitive Streptococcus pneumoniae R6; assay type: functional
Summary of the method: (§1)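 Strains grown in Todd-Hewitt medium at 37 °C to OD600 0.3, then plated on Columbia blood agar with 5% horse blood containing LTV or PLTV at 0 to 100 µg ml-1. MIC taken as the concentration at visually determined growth arrest on plates. Ratio lines compare resistant-strain MIC with the R6 MIC obtained the same way.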

Streptococcus pneumoniae [2] = experiment: Ratio of MIC for penicillin-resistant Streptococcus pneumoniae 5204 to MIC for penicillin-sensitive Streptococcus pneumoniae R6; assay type: functional; summary of the method: as §1
Streptococcus pneumoniae [3] = experiment: Ratio of MIC for penicillin-resistant Streptococcus pneumoniae 4790 to MIC for penicillin-sensitive Streptococcus pneumoniae R6; assay type: functional; summary of the method: as §1
Streptococcus pneumoniae [4] = experiment: Antibacterial activity against penicillin-sensitive Streptococcus pneumoniae R6 […]; assay type: functional
Summary of the method: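 Strain grown in Todd-Hewitt medium at 37 °C to OD600 0.3, then plated on Columbia blood agar with 5% horse blood containing compound at 0 to 100 µg ml-1. MIC taken as the concentration giving visible growth arrest on plates.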

Streptococcus pneumoniae [5] = experiment: Antibacterial activity against penicillin-resistant Streptococcus pneumoniae 38040505 […]; assay type: functional; summary of the method: as §1
Streptococcus pneumoniae [6] = experiment: Antibacterial activity against penicillin-resistant Streptococcus pneumoniae 4790 […]; assay type: functional; summary of the method: as §1
Streptococcus pneumoniae [7] = experiment: Antibacterial activity against penicillin-resistant Streptococcus pneumoniae 38030509 […]; assay type: functional; summary of the method: as §1
Streptococcus pneumoniae [8] = experiment: Ratio of MIC for penicillin-resistant Streptococcus pneumoniae 38030509 to MIC for penicillin-sensitive Streptococcus pneumoniae R6; assay type: functional; summary of the method: as §1
[9] = target: T1, Penicillin-binding protein 2x (Streptococcus pneumoniae serotype 4 (strain ATCC BAA-334 / TIGR4), UniProt P14677); experiment: Inhibition of penicillin-resistant Streptococcus pneumoniae 5204 PBP2x after 120 mins by SDS-PAGE
T1 sequence (P14677 whole entry, looked up): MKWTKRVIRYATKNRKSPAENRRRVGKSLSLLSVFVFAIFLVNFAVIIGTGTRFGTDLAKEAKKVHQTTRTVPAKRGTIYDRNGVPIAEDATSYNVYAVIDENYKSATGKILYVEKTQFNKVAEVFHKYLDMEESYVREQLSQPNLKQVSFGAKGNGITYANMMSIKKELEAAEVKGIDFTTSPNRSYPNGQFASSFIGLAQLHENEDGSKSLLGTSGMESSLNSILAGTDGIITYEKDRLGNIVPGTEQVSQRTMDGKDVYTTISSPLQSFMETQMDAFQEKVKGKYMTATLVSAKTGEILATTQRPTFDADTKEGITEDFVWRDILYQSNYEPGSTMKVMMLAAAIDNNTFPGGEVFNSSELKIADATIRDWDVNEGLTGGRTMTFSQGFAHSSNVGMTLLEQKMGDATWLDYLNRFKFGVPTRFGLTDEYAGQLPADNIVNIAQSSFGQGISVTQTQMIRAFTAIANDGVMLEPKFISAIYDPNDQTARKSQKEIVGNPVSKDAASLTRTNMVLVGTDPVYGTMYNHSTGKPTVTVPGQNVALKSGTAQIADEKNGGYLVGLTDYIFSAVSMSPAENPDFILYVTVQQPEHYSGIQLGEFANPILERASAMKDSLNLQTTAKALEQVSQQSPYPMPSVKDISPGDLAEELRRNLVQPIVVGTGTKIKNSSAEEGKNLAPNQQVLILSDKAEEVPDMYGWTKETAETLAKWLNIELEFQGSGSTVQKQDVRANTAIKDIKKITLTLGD
Summary of the method: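 PBP2x-5204 (0.8 µM) preincubated with LTV for 120 min, then remaining active PBP counterlabeled with 10 µM fluorescein-ampicillin for 40 min. Bands resolved by SDS-PAGE with fluorescence imaging; background subtracted. IC50 fitted from residual activity versus inhibitor concentration. Kinetic work at 30 °C in 10 mM sodium phosphate pH 7.0.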

Streptococcus pneumoniae [10] = experiment: Antibacterial activity against penicillin-resistant Streptococcus pneumoniae 5204 […]; assay type: functional; summary of the method: as §1
[11] = target: T1, Penicillin-binding protein 2x; experiment: Inhibition of penicillin-resistant Streptococcus pneumoniae 5204 PBP2x after 60 mins by SDS-PAGE
Summary of the method: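 PBP2x-5204 (0.8 µM) preincubated with PLTV for 60 min in 10 mM sodium phosphate pH 7.0, 30 °C, with 1% dimethylformamide. Residual active enzyme counterlabeled with 10 µM fluorescein-ampicillin for 40 min, then analyzed by SDS-PAGE and fluorescence. IC50 fitted from background-subtracted residual activity against inhibitor concentration.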

Row | Compound | Ratio (Streptococcus pneumoniae [1]) | Ratio (Streptococcus pneumoniae [2]) | Ratio (Streptococcus pneumoniae [3]) | MIC (Streptococcus pneumoniae [4]) [µg/mL] | MIC (Streptococcus pneumoniae [5]) [µg/mL] | MIC (Streptococcus pneumoniae [6]) [µg/mL] | MIC (Streptococcus pneumoniae [7]) [µg/mL] | Ratio (Streptococcus pneumoniae [8]) | IC50 [9] [µM] | MIC (Streptococcus pneumoniae [10]) [µg/mL] | IC50 [11] [µM]
1 | CC(=O)NC1CON(C2(C(=O)O)CCC(=O)O2)C1=O (centres undefined) [LACTIVICIN] | 5 | 5 | 5 | 2 (≈ 7.35 µM) | 10 (≈ 36.7 µM) | 20 (≈ 73.5 µM) | 20 (≈ 73.5 µM) | 5 | 150 | > 20 | –
2 | CC1(C)S[C@@H]2[C@H](NC(=O)Cc3ccccc3)C(=O)N2[C@H]1C(=O)O [PENICILLIN G] | 150 | 150 | 150 | 0.01 (≈ 0.0299 µM) | 1.5 (≈ 4.49 µM) | 1.5 (≈ 4.49 µM) | 2 (≈ 5.98 µM) | 150 | – | 6 (≈ 17.9 µM) | –
3 | O=C(COc1ccccc1)N[C@H]1CON([C@@]2(C(=O)O)CCC(=O)O2)C1=O [PHENOXYACETYL LACTIVICIN] | 5.3 | 5.3 | 5.3 | 15 (≈ 41.2 µM) | 80 (≈ 220 µM) | > 100 | > 100 | 5.3 | – | 90 (≈ 247 µM) | 7.9
